# Test results: PMC7909006 (Clinical cancer research : an official journal of the …, 2020)
# Tests used:
# Population PK modeling = assay: Population PK modeling; set-up: species or system human; conditions: for RP2D based on body weight (population PK): exposure matched to adults receiving 800 mg daily
# Summary of the method: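 Nonlinear mixed-effects model: two compartments, sequential zero- and first-order absorption with lag time, linear elimination, and body weight as an allometric covariate on disposition parameters. Final-model estimates were used to simulate doses for ages 6–18 years that match steady-state exposure in adult TGCT patients given 800 mg daily.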
# [1] = recurrent glioblastoma patients, plasma taken at time of surgery; cited from earlier work
# [2] = non-human primate model, nontumor setting; cited from earlier work
# PBMC = assay: Flow cytometric analysis of PBMC and lymphocyte subset analysis; assay type: in vivo, human
# [3] = adult patients; cited from earlier work
# [4] = tested on: circulating monocytes and regulatory T cells and TAMs; conditions: cited from earlier work
# [5] = Plasma pharmacokinetics, noncompartmental analysis; assay type: in vivo, human
# Summary of the method: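 Oral dosing once daily, BSA-based at 400, 600 or 800 mg/m2, rolling-six escalation. Peripheral blood sampled on C1 day 1 before dosing and at 0.5–24 h after, on day 15 before dosing and at 1–6 h after, and before dosing on day 16. Plasma assayed by validated LC-MS/MS (LLOQ 10 nmol/L). Cmax, Tmax, AUC and CL/F derived by noncompartmental analysis.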
# [6] = tested on: recurrent or refractory acute leukemias or solid tumors including NF1 PN; assay: Tumor response; assay type: in vivo, human
# Summary of the method: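 Tumors assessed at baseline (within 14 days before start), then after every even 28-day cycle with the same imaging modality. Criteria were RECIST v1.1 for solid tumors, WHO for brain tumors, and volumetric MRI for NF1 plexiform neurofibromas (baseline, every 4th cycle in year 1, then every 6 cycles). Leukemia was followed by blood and marrow each cycle. Treatment lasted up to two years.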
# [7] = tested on: serum cytokines (IL-10, IL-12p70, IL-6, MCP-1, M-CSF); assay: Pharmacodynamics: serum cytokine analysis, fold change from Day 1; assay type: in vivo, human; conditions: 14–15 Days from C1; N=12
# [8] = patient 2, Osteosarcoma, dose level 1
# [9] = patient 3, Ewing Sarcoma, dose level 1
# [10] = patient 4, NF1 plexiform neurofibroma, dose level 1
# [11] = patient 5, NF1 plexiform neurofibroma, dose level 2
# [12] = patient 6, NF1 plexiform neurofibroma, dose level 2
# [13] = patient 7, Central Nervous System PNET, dose level 2
# [14] = patient 8, Primary brain tumor, dose level 2
# [15] = patient 9, NF1 malignant peripheral nerve sheath tumor, dose level 3
# [16] = patient 10, Osteosarcoma, dose level 3
# [17] = patient 11, Osteosarcoma, dose level 3
# [18] = patient 12, Embryonal rhabdomyosarcoma, dose level 3
# [19] = patient 13, Acute myeloid leukemia, dose level 3
# [20] = patient 14, Spindle cell carcinoma, dose level 3
# [21] = patient 15, Aneurysmal fibrous histiocytoma, dose level 3
# [22] = patient 16, Glioblastoma, dose level 3
smiles,measurement,setting,value
FC(F)(F)c1ccc(CNc2ccc(Cc3c[nH]c4ncc(Cl)cc34)cn2)cn1 [Pexidartinib],RP2D based on body weight (population PK),Population PK modeling; body weight < 30 kg,400 mg daily
same,RP2D based on body weight (population PK),Population PK modeling; body weight ≥ 30 & < 40 kg,600 mg daily
same,RP2D based on body weight (population PK),Population PK modeling; body weight ≥ 40 kg,800 mg daily
same,AUC,"Population PK modeling; human, plasma, oral, 800 mg, Steady-state AUC, 5th to 95th percentile, adult TGCT patients receiving 800 mg daily",96 to 255 µg·h/mL
same,Median ratio of tumor/plasma concentrations,[1],70%
same,Drug levels in the cerebral spinal fluid,[2],low but detectable levels
same,"Change in CD14dimCD16+ nonclassical, pro-inflammatory monocytes",PBMC; C1,No significant changes
same,"CD11b+ cells in PBMC, median fold change (95% CI)","PBMC; C1 days 6–8, flow cytometry","0.47 (0.21, 1.31)"
same,Change in peripheral blood lymphocyte subset analysis,PBMC; during C1,no notable changes
same,Liver toxicity in adult trials,[3],"idiosyncratic, serious (grade 4–5) liver toxicity was observed in a small subset of patients"
same,Effect on immune cells in a preclinical model,[4],decreases in circulating monocytes and regulatory T cells and TAMs
same,AUC0–24 dependence on dose,[5]; DL1 to DL3,rose with increasing dose
same,Cmax dependence on dose,[5]; DL1 to DL3,rose with increasing dose
same,"Accumulation ratio, median","[5]; day 15 vs day 1, DL3 (n=3)",1.22
same,Clearance from concentration x time curves,[5]; first day of dosing,slow clearance
same,PK dose linearity,[5]; over three DLs,linear
same,"Sustained partial response, RECIST decrease in longest diameter of target lesion","[6]; 1 patient with peritoneal mesothelioma, 400 mg/m^2/day DL",67%
same,"Stable disease, number of patients",[6]; 16 patients enrolled,three
same,Median number of treatment cycles received,"[6]; 16 patients, 1 C = 28 days",1 C
same,Duration of stable disease prior to disease progression,"[6]; one patient with metastatic, rapidly progressive osteosarcoma, 1 C = 28 days",4 C
same,Reason Off Treatment,"[6]; patient 1, Peritoneal mesothelioma, dose level 1",Remains on Study
same,Reason Off Treatment,[6]; [8],Progressive Disease
same,Time-point Off Treatment,[6]; [8],Cycle 1 Day 23
same,Reason Off Treatment,[6]; [9],Progressive Disease
same,Time-point Off Treatment,[6]; [9],Cycle 1 Day 28
same,Reason Off Treatment,[6]; [10],Best Interest of Patient
same,Time-point Off Treatment,[6]; [10],After Cycle 4
same,Reason Off Treatment,[6]; [11],Withdrawal of Consent
same,Time-point Off Treatment,[6]; [11],After Cycle 1 (took 23 doses)
same,Reason Off Treatment,[6]; [12],Best Interest of Patient
same,Time-point Off Treatment,[6]; [12],After Cycle 6
same,Reason Off Treatment,[6]; [13],Progressive Disease
same,Time-point Off Treatment,[6]; [13],After Cycle 1
same,Reason Off Treatment,[6]; [14],Progressive Disease
same,Time-point Off Treatment,[6]; [14],After Cycle 1
same,Reason Off Treatment,[6]; [15],Progressive Disease
same,Time-point Off Treatment,[6]; [15],Cycle 2 Day 28
same,Reason Off Treatment,[6]; [16],Progressive Disease
same,Time-point Off Treatment,[6]; [16],Cycle 4 Day 6
same,Reason Off Treatment,[6]; [17],Progressive Disease
same,Time-point Off Treatment,[6]; [17],Cycle 3 Day 1
same,Reason Off Treatment,[6]; [18],Progressive Disease
same,Time-point Off Treatment,[6]; [18],Cycle 1 Day 12
same,Reason Off Treatment,[6]; [19],Progressive Disease
same,Time-point Off Treatment,[6]; [19],Cycle 1 Day 15
same,Reason Off Treatment,[6]; [20],Progressive Disease
same,Time-point Off Treatment,[6]; [20],Cycle 1 Day 23
same,Reason Off Treatment,[6]; [21],Progressive Disease
same,Time-point Off Treatment,[6]; [21],Cycle 3 Day 16
same,Reason Off Treatment,[6]; [22],Progressive Disease
same,Time-point Off Treatment,[6]; [22],Cycle 2 Day 5
same,"IL-6 serum, Med. Fold Change (95% CI) from Day 1",[7],"0.91 (0.78, 1.34)"
same,"IL-10 serum, Med. Fold Change (95% CI) from Day 1",[7],"1.25 (1.11, 1.44)"
same,"IL-12p70 serum, Med. Fold Change (95% CI) from Day 1",[7],"0.92 (0.80, 1.25)"
same,"M-CSF serum, Med. Fold Change (95% CI) from Day 1",[7],"3.70 (2.31, 5.24)"
same,"MCP-1 serum, Med. Fold Change (95% CI) from Day 1",[7],"1.28 (1.01, 1.56)"
